The text below walks through data of ChEMBL document CHEMBL1140809, “Design, synthesis, and biological evaluation of human sialidase inhibitors. Part 1: selective inhibitors of lysosomal sialidase (NEU1)” (Bioorg Med Chem Lett, 2008).

Type in all cases: cell-based
For one experiment, the target named is T1, Sialidase-3 (Homo sapiens, UniProt Q9UQ49).
T1 sequence (Q9UQ49 whole entry): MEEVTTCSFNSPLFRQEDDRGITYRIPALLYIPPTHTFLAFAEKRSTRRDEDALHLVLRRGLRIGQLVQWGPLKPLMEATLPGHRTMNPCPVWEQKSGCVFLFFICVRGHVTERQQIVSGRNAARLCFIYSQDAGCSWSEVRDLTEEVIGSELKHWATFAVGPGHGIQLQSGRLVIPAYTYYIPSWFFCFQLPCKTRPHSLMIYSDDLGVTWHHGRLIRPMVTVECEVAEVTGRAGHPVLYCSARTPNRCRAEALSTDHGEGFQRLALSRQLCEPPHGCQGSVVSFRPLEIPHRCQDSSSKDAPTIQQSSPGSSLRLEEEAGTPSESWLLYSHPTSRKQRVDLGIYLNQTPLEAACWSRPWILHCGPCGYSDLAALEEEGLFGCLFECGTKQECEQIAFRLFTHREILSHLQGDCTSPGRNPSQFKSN
Kind of experiment: Inhibition of human NEU3 expressed in HEK293 cells. The gist of the method:
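Enzyme source: homogenates of HEK-293 cells transiently transfected with full-length human NEU3 cDNA. Substrate: mixed gangliosides. One unit (nmol/h) of enzyme incubated 30–60 min. Four test concentrations (0.05, 0.1, 0.5, 1). IC50 derived by non-linear regression of concentration–inhibition curves.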

The target in a further experiment is Sialidase-1 (Homo sapiens, UniProt Q99519). Kind of experiment: Inhibition of human NEU1 expressed in HEK293 cells. The method, boiled down: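 Homogenates of HEK-293 cells transiently co-transfected with full-length human NEU1 cDNA plus protective protein cDNA. Substrate: 4MU-NeuAc. One unit (nmol/h) of enzyme incubated 30–60 min. Each compound tested at four concentrations (0.05, 0.1, 0.5, 1). IC50 derived by non-linear regression of concentration–inhibition curves.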

The next experiment concerns the target T2, Sialidase-4 (Homo sapiens, UniProt Q8WWR8).
T2 sequence (Q8WWR8 whole entry): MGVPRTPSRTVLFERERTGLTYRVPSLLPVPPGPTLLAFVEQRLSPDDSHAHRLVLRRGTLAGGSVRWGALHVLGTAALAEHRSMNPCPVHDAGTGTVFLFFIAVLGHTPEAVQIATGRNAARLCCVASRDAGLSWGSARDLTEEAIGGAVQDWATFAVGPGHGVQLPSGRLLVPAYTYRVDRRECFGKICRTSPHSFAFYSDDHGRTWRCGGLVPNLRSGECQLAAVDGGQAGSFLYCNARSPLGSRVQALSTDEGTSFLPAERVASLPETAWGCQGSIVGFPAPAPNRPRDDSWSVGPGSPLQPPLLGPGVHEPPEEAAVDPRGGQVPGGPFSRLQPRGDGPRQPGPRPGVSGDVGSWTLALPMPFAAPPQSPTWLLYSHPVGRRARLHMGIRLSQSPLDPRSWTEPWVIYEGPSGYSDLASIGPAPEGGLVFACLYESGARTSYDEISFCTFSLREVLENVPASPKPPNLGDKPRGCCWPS
Kind of experiment: Inhibition of human NEU4 expressed in HEK293 cells. The method, boiled down: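 Human NEU4 (full-length cDNA) transiently expressed in HEK-293 cells, with cell homogenates as the enzyme source. Substrate: 4MU-NeuAc. One unit (nmol/h) of enzyme incubated 30–60 min. Four concentrations tested (0.05, 0.1, 0.5, 1). IC50 derived by non-linear regression of concentration–inhibition curves.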

In the case of `CCCC(=O)NC[C@H](O)[C@H](O)[C@@H]1OC(C(=O)O)=C[C@H](O)[C@H]1NC(C)=O`, the IC50 was greater than 1000 µM at Sialidase-3 and 32 µM against Sialidase-1.
As for `CC(=O)N[C@H]1[C@H]([C@@H](O)[C@@H](O)CNC(=O)CC(C)C)OC(C(=O)O)=C[C@@H]1O`, the values for the IC50 against Sialidase-3, against Sialidase-1 and against Sialidase-4 were greater than 1000 µM, 565 µM and greater than 1000 µM, respectively.
Regarding `CC(=O)N[C@H]1[C@H]([C@@H](O)[C@@H](O)CNC(=O)C(C)C)OC(C(=O)O)=C[C@@H]1O`, the IC50 against Sialidase-3 and on Sialidase-4 was greater than 1000 µM each time.
On to `CCCCC(=O)NC[C@H](O)[C@H](O)[C@@H]1OC(C(=O)O)=C[C@H](O)[C@H]1NC(C)=O`, for which the IC50 on Sialidase-4 is greater than 1000 µM.
`CC(=O)N[C@H]1[C@H]([C@@H](O)[C@@H](O)CNC(=O)C(C)(C)C)OC(C(=O)O)=C[C@@H]1O`: the half-inhibitory concentration (IC50) against Sialidase-3, against Sialidase-1 and against Sialidase-4 was greater than 1000 µM each time.
On to `CC(=O)N[C@H]1[C@H]([C@@H](O)[C@@H](O)CNC(=O)c2ccccc2)OC(C(=O)O)=C[C@@H]1O`, for which the half-inhibitory concentration (IC50) was 320 µM at Sialidase-3, 13 µM against Sialidase-1 and 810 µM against Sialidase-4.
For `CC(=O)N[C@H]1[C@H]([C@@H](O)[C@@H](O)CNC(=O)C2CCCC2)OC(C(=O)O)=C[C@@H]1O`, in that order: greater than 1000 µM, 135 µM and greater than 1000 µM.
As to `CC(=O)N[C@H]1[C@H]([C@@H](O)[C@@H](O)CNC(=O)C2CC2)OC(C(=O)O)=C[C@@H]1O`, the IC50 is greater than 1000 µM against Sialidase-3, 680 µM against Sialidase-1 and 825 µM against Sialidase-4.
Regarding `CC(=O)NC[C@H](O)[C@H](O)[C@@H]1OC(C(=O)O)=C[C@H](O)[C@H]1NC(C)=O`, the IC50 was greater than 1000 µM against Sialidase-3, 58 µM at Sialidase-1 and 580 µM against Sialidase-4.
`CCC(C)CC(=O)NC[C@H](O)[C@H](O)[C@@H]1OC(C(=O)O)=C[C@H](O)[C@H]1NC(C)=O` (stereo partly specified): the half-inhibitory concentration (IC50) at Sialidase-3, at Sialidase-1 and against Sialidase-4 was greater than 1000 µM in each case.

The IC50 is the concentration that gives 50% inhibition. A low value points to greater potency in that assay.
